1 molecule from ChEMBL document CHEMBL4041524, “Synthesis and Characterization of a Novel γ-Aminobutyric Acid Type A (GABAA) Receptor Ligand That Combines Outstanding Metabolic Stability, Pharmacokinetics, and Anxiolytic Efficacy” (J Med Chem, 2016) can be followed below.

Activity calls are given as the source filed them. No cut-off for these calls is given here.

Data set [1] is described as follows: Ratio of unbound concentration in Sprague-Dawley rat brain to plasma at 10 mg/kg, ip measured after 4 hrs. It is filed as ADME, organism-based. In short, it runs like this:
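Rats were given 10 mg/kg i.p. (n = 3), and total plasma and brain concentrations were measured at 4 h. Unbound concentrations were calculated as Fu × total concentration, and Kp,uu = Cu,brain/Cu,plasma.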

Data set [2] deals with GABA-A receptor; alpha-2/beta-3/gamma-2 (Homo sapiens) (UniProt P18507+P28472+P47869). Briefly: Modulation of recombinant GABA alpha2beta3gamma2 receptor (unknown origin) expressed in Xenopus laevis oocytes assessed as change in GABA-induced EC(3 to 6) current at 10 uM by two-electrode voltage clamp assay. It is filed as cell-based. In short, it runs like this: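 Xenopus laevis oocytes expressing α1, α2, α3 or α5 β3γ2 GABAARs were recorded by two-electrode voltage clamp. Modulation of the GABA EC3-6 current (taken as 100%) was tested at 100 nM, 1 μM and 10 μM in the same cells. Values are mean ± SEM, n = 3–4.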
For orientation: Two-electrode voltage clamp holds a large cell at a set potential and records current.

The test system of data set [3] is Rattus norvegicus. The experiment in a line: Anxiolytic like activity in water-deprived Sprague-Dawley rat assessed as increase in water drinking time during punished period at 10 mg/kg, po administered 30 mins prior to testing by Vogel conflict test relative to control. It is filed as functional. An outline of the steps:
(§1)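 Water-deprived male Sprague-Dawley rats (n = 6–8) drank during unpunished and punished periods, with licking suppressed by mild shock in punished periods. Compounds were given 30 min before testing. Analysis was ANOVA with Dunnett's test.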

Data set [4] relates to Rattus norvegicus. The experiment in a line: Anxiolytic like activity in water-deprived Sprague-Dawley rat assessed as increase in water drinking time during punished period at 20 mg/kg, po administered 30 mins prior to testing by Vogel conflict test relative to control. It is filed as functional. An outline of the steps: as §1
Data set [5] can be described thus: Cmax in femoral artery/vein cannulated Sprague-Dawley rat at 10 mg/kg, ip administered […] as single dose by LC-MS/MS analysis. The format is ADME, organism-based. Set-up: dose 10 mg/kg, route intraperitoneal. Particulars: in vivo. An outline of the steps:
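Male Sprague-Dawley rats (n = 3 per time point) were dosed 1 mg/kg i.v. or 10 mg/kg i.p. Plasma concentrations were measured at set time points. Clearance, Vdss and T½ came from the i.v. arm, and AUC, Cmax and Tmax from the i.p. arm.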

Data set [6] relates to Rattus norvegicus. The experiment in a line: Anxiolytic like activity in water-deprived Sprague-Dawley rat assessed as increase in water drinking time during punished period at 3 mg/kg, po administered 30 mins prior to testing by Vogel conflict test relative to control. It is filed as functional, organism-based. In short, it runs like this:
as §1

For orientation: Cmax means the peak of the concentration-time curve. On to `C#Cc1ccc2c(c1)C(c1ccccn1)=NCc1c(-c3cnco3)ncn1-2`, for which the “K(p,uu,brain)” value in data set [1] was found to be 0.66. Besides, the Activity in data set [2] amounted to 258%; with Rattus norvegicus [3], 240%; with Rattus norvegicus [4] it was 330%. In addition, in data set [5], the Cmax was 3.09 µM. In the data set with Rattus norvegicus [6], the result was inactive.
